The values below come from the array DNA melting data of Ke et al. (doi:10.1101/2024.01.08.574731).

A short description of data set [1]: folding enthalpy; higher = less favourable; fluorescence melt of hairpins on a sequencing array, two-state fit. To be noted: sodium 0.088 M. In short, it runs like this: (§1)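 Hairpins were imaged by Cy3 fluorescence on a sequenced MiSeq flow cell with annealed Cy3 and quencher oligos, in 50 mM Na-HEPES pH 8.0, 25 mM NaCl, in 2.5 °C steps up to 60 °C. Bootstrapped two-state fits of normalised signals gave melting temperature and folding enthalpy. Four replicates were combined by inverse variance, and fitted temperatures were raised by 9.35 °C to match UV melts.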

Data set [2] in a line: melting temperature; fluorescence melt of hairpins on a sequencing array, two-state fit, raised by 9.35 °C to match UV melts. Conditions: sodium 0.088 M. In short, it runs like this: as §1

Consider GTATCTGGAAACAGATGC (.(((((....))))).), for which, in data set [1], the folding enthalpy is -21.2 kcal/mol. Moreover, the Tm in data set [2] was determined as 46.9 °C.

For the sequence GTATGAGGAAACTCATGC (.(((((....))))).), the folding enthalpy in data set [1] is -26.4 kcal/mol. For the same sequence, in data set [2], the Tm was found to be 44.5 °C.

Regarding GTATGCGAAAGCAAGTAC ((((((....)))..))), the folding enthalpy in data set [1] is -8.53 kcal/mol. Besides, the Tm in data set [2] is 26.1 °C.

For the sequence GTATGCGAAAGCAGGTAC ((((((....)))..))), the folding enthalpy in data set [1] is -13.2 kcal/mol. The Tm in data set [2] amounted to 30 °C.

As for GTATGCGAAAGCAGTTAC ((((((....)))..))), in data set [1], the folding enthalpy was -10.1 kcal/mol. In data set [2], the Tm was found to be 28.2 °C.

For GTATGCGAAAGCATCTAC ((((((....)))..))), the folding enthalpy in data set [1] is -11.3 kcal/mol. Moreover, in data set [2], the Tm came to 40 °C.

As to GTATGCGGAAACGCACAC ((.((((....)))).)), in data set [1], the folding enthalpy is -15.4 kcal/mol. The Tm in data set [2] is 40 °C.

For GTATGCGGAAACGCGTAC (((.(((....))).))), in data set [1], the folding enthalpy was -31.9 kcal/mol. Further, in data set [2], the Tm turned out to be 55 °C.

As for GTATGCGGAAACGTATAC ((((.((....)).)))), the folding enthalpy in data set [1] was -31 kcal/mol. In data set [2], the Tm was found to be 46.5 °C.

For the sequence GTATTACGAAAGTACTAC (((.(((....))).))), the folding enthalpy in data set [1] was -19.9 kcal/mol. Also, the Tm in data set [2] was 32.7 °C.

Regarding GTATTAGAAATAATAC ((((((....)))))), the folding enthalpy in data set [1] is -22.2 kcal/mol. Also, in data set [2], the Tm was determined as 31.9 °C.

Regarding GTATTAGGAAACTGATAC ((((.((....)).)))), in data set [1], the folding enthalpy is -21.3 kcal/mol. The Tm in data set [2] was found to be 34.3 °C.

Turning to GTATTCCGAAAGGACTAC (((.(((....))).))), the folding enthalpy in data set [1] is -26.4 kcal/mol. The Tm in data set [2] worked out at 38.2 °C.

For the sequence GTATTCCGAAAGGAGTAC (((.(((....))).))), the folding enthalpy in data set [1] is -36.7 kcal/mol. The Tm in data set [2] was 47.5 °C.

Take GTATTCGAAAGAAATAC ((((((....))).))): the folding enthalpy in data set [1] is -14.9 kcal/mol. For the same sequence, the Tm in data set [2] worked out at 34 °C.

For the sequence GTATTCGAAAGAATTAC ((((((....))).))), the folding enthalpy in data set [1] is -13 kcal/mol. Besides, the Tm in data set [2] is 31.4 °C.

As to GTATTCGGAAACGAATGC (.(((((....))))).), the folding enthalpy in data set [1] is -29.1 kcal/mol. Further, in data set [2], the Tm was 48.6 °C.

Take GTATTGCGAAAGCATAC (((.(((....)))))): in data set [1], the folding enthalpy was -12.2 kcal/mol. In addition, the Tm in data set [2] is 45 °C.

Take GTATTTGGAAACAAATGC (.(((((....))))).): in data set [1], the folding enthalpy was -28.4 kcal/mol. Further, in data set [2], the Tm is 39.9 °C.

Turning to GTATTTGGAAACAGATAC ((((.((....)).)))), in data set [1], the folding enthalpy is -24.7 kcal/mol. Also, the Tm in data set [2] was 32.4 °C.

As for GTCAAACCGAAAGGTGAC (((..(((....)))))), the folding enthalpy in data set [1] is -21.3 kcal/mol. In data set [2], the Tm amounted to 45.4 °C.

GTCAAACGAAAGTTGAC (((.(((....)))))): the folding enthalpy in data set [1] is -26.5 kcal/mol. Also, the Tm in data set [2] worked out at 49.7 °C.

With GTCAACGAAAGTTCGGAC ((((((....)))..))), the folding enthalpy in data set [1] was -14 kcal/mol. Further, the Tm in data set [2] amounted to 30.5 °C.

On to GTCAACGAAAGTTGAGAC ((((((....)))..))), for which the folding enthalpy in data set [1] was -12.2 kcal/mol. For the same sequence, the Tm in data set [2] came to 43.3 °C.

Take GTCAACGAAAGTTTCGAC ((((((....)))..))): the folding enthalpy in data set [1] is -14.3 kcal/mol. Besides, in data set [2], the Tm came out at 26.6 °C.

Take GTCAACGCGAAAGCGGAC (((..(((....)))))): the folding enthalpy in data set [1] was -15.3 kcal/mol. Moreover, in data set [2], the Tm was determined as 42 °C.

In the case of GTCAACGGAAACGTCGAC (((.(((....))).))), in data set [1], the folding enthalpy was -33 kcal/mol. Besides, in data set [2], the Tm is 44.4 °C.

As for GTCAAGAAATTGAC (((((....))))), in data set [1], the folding enthalpy is -21.6 kcal/mol. Also, the Tm in data set [2] stood at 40.8 °C.

As for GTCAAGCCGAAAGGCGAC (((..(((....)))))), in data set [1], the folding enthalpy is -12.2 kcal/mol. Besides, in data set [2], the Tm was determined as 45.1 °C.

As for GTCAAGGGAAACCTCGAC (((.(((....))).))), the folding enthalpy in data set [1] is -19.1 kcal/mol. Besides, in data set [2], the Tm was 37.5 °C.

GTCAAGGGAAACTTTGAC (((((.(....).))))): in data set [1], the folding enthalpy was -26.4 kcal/mol. Also, the Tm in data set [2] is 40.3 °C.

On to GTCACAGCGAAAGCTGAC (((..(((....)))))), for which the folding enthalpy in data set [1] was -10.4 kcal/mol. In addition, in data set [2], the Tm was 34.2 °C.

Take GTCACAGGAAACTGTAAC ((.((((....)))).)): in data set [1], the folding enthalpy was -17.3 kcal/mol. In data set [2], the Tm was found to be 30.9 °C.

Turning to GTCACCACGAAAGTGGAC (((..(((....)))))), in data set [1], the folding enthalpy is -7.89 kcal/mol. Also, the Tm in data set [2] amounted to 31.1 °C.

Take GTCACCGAAAGGTAGAC ((((((....))).))): the folding enthalpy in data set [1] was -18.9 kcal/mol. Further, the Tm in data set [2] was determined as 51 °C.

Turning to GTCACCGAAAGGTAGGAC ((((((....)))..))), the folding enthalpy in data set [1] was -17.2 kcal/mol. Besides, the Tm in data set [2] was 37.4 °C.
